# Results: PMC2556891 (ACS chemical biology, 2008)
# Positions count from the first letter of the chain named.
# What was measured:
# ClC-Ka = molecular target: T1, ClC-Ka (Homo sapiens, UniProt P51800); details: cited from earlier work
# T1 sequence (P51800 1-687): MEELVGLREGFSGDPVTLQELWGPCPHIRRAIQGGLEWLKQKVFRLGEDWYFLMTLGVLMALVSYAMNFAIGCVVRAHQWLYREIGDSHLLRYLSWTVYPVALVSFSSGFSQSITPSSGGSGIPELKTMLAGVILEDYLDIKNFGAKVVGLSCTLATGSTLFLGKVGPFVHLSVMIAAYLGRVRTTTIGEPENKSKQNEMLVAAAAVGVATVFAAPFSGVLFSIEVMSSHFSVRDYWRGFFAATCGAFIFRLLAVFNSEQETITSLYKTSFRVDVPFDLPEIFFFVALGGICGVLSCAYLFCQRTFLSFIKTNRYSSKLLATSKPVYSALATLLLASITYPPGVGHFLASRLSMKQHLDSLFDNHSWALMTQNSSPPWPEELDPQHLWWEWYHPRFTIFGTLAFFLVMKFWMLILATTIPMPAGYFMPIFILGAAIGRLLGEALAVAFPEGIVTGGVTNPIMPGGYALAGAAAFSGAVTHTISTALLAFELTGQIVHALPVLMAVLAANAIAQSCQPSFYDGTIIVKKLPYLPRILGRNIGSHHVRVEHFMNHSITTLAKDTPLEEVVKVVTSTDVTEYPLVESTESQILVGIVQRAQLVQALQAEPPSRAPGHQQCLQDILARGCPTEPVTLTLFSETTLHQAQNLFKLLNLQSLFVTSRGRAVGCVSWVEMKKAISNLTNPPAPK
# T1 sequence (Q8WZ55 1-320 Y98A partner): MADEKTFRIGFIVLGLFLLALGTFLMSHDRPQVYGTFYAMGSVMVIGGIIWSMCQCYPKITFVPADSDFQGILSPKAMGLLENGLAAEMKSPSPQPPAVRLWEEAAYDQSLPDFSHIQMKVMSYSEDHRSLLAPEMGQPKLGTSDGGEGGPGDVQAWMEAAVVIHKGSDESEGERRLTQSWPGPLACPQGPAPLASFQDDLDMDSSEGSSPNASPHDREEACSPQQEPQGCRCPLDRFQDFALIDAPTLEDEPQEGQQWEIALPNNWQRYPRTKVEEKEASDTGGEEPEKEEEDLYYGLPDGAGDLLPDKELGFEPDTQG
# ClC-0 [1] = molecular target: T2, ClC-0 (Torpedo marmorata, UniProt P21564); details: cited from earlier work
# T2 sequence (P21564 1-805): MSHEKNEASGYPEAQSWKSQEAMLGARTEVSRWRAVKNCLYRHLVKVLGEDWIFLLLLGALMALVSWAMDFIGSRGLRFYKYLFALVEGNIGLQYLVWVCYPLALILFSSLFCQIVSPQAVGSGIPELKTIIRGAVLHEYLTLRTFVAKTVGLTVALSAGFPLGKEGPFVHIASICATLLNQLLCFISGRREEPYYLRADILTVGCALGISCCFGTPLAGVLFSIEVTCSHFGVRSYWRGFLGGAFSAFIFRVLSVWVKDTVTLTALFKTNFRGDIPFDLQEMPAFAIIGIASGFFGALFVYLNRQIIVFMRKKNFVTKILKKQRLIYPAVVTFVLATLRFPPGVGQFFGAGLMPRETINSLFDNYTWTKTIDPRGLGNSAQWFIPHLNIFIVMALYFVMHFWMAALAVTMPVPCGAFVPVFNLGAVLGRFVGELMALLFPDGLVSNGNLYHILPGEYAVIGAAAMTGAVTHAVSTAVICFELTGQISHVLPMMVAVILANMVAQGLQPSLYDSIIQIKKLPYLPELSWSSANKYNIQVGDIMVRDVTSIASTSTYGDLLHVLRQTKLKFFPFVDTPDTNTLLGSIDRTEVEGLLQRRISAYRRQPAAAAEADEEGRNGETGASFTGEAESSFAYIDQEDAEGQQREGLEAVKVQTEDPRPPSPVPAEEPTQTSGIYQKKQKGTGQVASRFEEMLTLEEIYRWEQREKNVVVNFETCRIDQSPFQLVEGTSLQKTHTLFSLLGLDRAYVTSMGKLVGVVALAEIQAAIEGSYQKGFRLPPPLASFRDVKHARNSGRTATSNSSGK
# ClC-Ka N68D = molecular target: T3, ClC-Ka N68D (Homo sapiens, UniProt P51800, N68D); details: cited from earlier work
# T3 sequence (P51800 1-687 N68D): T1 sequence (P51800 1-687) with N68D
# T3 sequence (Q8WZ55 1-320 Y98A partner): T1 sequence (Q8WZ55 1-320 Y98A partner)
# [2] = Stability of DIDS in aqueous solution by reversed-phase HPLC; assay type: physicochemical
# ClC-ec1 = ClC-ec1 (Escherichia coli, UniProt P37019); assay: Chloride flux assay with ClC-ec1 reconstituted in vesicles; assay type: biochemical
# ClC-0 [3] = molecular target: T2, ClC-0; assay: ClC-0 currents, inside-out patches from Xenopus oocytes; assay type: cell-based; details: intracellular application, various concentrations
# How it was run: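 Defolliculated Xenopus oocytes injected with 27.5 nL ClC-0 RNA (~500 ng/μL) and kept at 16 °C for 2-7 days. Test compound delivered by microfluidic switching. Holding at 0 mV; every 5 s step to +50 mV (50 ms) then −100 mV (50 ms). Instantaneous −100 mV current taken over time as I/Io; initial inhibition rate fitted; 3-5 oocytes; mean ± SEM.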
# [4] = Hill fit of ClC-ec1 chloride flux inhibition
# ClC-ec1, sequence (P37019 whole entry): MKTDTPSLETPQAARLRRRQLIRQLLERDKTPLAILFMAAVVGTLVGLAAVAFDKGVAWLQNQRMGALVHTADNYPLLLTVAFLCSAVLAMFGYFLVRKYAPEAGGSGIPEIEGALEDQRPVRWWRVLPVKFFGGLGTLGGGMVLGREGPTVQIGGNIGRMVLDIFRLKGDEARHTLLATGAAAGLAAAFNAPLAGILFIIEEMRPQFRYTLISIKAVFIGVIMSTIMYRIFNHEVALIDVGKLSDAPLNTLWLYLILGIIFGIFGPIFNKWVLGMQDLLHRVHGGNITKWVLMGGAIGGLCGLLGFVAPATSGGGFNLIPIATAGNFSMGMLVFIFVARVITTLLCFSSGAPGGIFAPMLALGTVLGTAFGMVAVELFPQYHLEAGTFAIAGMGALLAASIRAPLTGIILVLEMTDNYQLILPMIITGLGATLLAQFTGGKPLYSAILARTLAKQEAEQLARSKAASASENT
Compound,reversibility of ClC-Ka inhibition from the extracellular side (ClC-Ka),reversibility of ClC-0 inhibition (ClC-0 [1]),decrease of apparent affinity by N68D mutation in ClC-Ka (ClC-Ka N68D) [fold],stability in aqueous solution (reversed-phase HPLC) ([2]; after 3 h in aqueous solution),stability in solution (HPLC) ([2]; after 48 h),stability in solution (HPLC) ([2]; within 24 h in solution),(A/Ao)max (ClC-ec1; [4]),Hill coefficient n (ClC-ec1; [4]),effect on ClC-0 (ClC-0 [3]),effect on ClC-ec1 activity (ClC-ec1; at concentrations as high as 2 mM)
"O=S(=O)(O)c1cc(N=C=S)ccc1C=Cc1ccc(N=C=S)cc1S(=O)(=O)O [DIDS, 4,4′-diisothiocyanatostilbene-2,2′-disulfonic acid]",slowly reversible,irreversible,10,single peak,no DIDS was apparent,partially decomposed,1.08,2,,
"Nc1ccc(C=Cc2ccc(N)cc2S(=O)(=O)O)c(S(=O)(=O)O)c1 [DADS, 4,4′-diaminostilbene-2,2′-disulfonic acid]",,,,,,,,,no effect,does not affect
